# Reference: PMC5242172 (Pharmacology Research & Perspectives, 2016)
# Read-outs that look alike come from different tables or passages of the source.
# Assays:
# [1] = biological target: bovine heart mitochondrial complex I (Bos taurus, UniProt P03887+P17694+P42026); assay: Complex I activity; type: biochemical
# [2] = system: NCI-H23 cells; assay: Cellular oxygen consumption rate; type: cell-based, human; conditions: NCI-H23, 1 h after drug
# [3] = system: NCI-H23 cells; assay: Cellular ATP measurement; type: cell-based, human; conditions: NCI-H23, 6 h of treatment
# Procedure, shortened: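 NCI-H23 cells in RPMI 1640 with 5% FBS were plated at 1–2 × 10^5 cells/mL and incubated overnight at 37°C, 5% CO2. Test compound diluted in medium was added for 6 h, with final DMSO below 1%. Lysis buffer and substrate were added, and luciferase-based luminescence was read. ATP was expressed as % of solvent-treated wells; mean ± SEM, n = 3.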
# [4] = system: panel of 39 human cancer cell lines (JFCR39); assay: Growth inhibition profile, summary over the JFCR39 panel; type: cell-based
# [5] = system: mitochondrial complexes (complex II–V); assay: Activities of OxPhos complexes II-V; type: biochemical; conditions: II + III, IV, V (Fig. S2)
# [6] = system: NCI-H23 cells; assay: Viable cell number; type: cell-based, human; conditions: NCI-H23, 6 h of treatment
# Procedure, shortened: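 NCI-H23 cells were grown in RPMI 1640 with 5% FBS at 37°C, 5% CO2, and exposed to test compound (DMSO stocks 10 or 100 mmol/L) for 6 h. Viable cells were counted by trypan blue exclusion on an automated cell counter and expressed as % of nontreated control; mean ± SEM, n = 3.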
# [7] = system: mitochondrial DNA-deficient (ρ0) NCI-H23 cells; assay: Growth of ρ0 versus ρ+ cells, sulforhodamine B assay; type: cell-based, human; conditions: NCI-H23 ρ0 vs ρ+, 48 h
# [8] = system: xenograft tumors; conditions: ref Kojima et al. 2014; cited from earlier work
# bovine heart mitochondrial complex I, sequence (P03887 whole entry): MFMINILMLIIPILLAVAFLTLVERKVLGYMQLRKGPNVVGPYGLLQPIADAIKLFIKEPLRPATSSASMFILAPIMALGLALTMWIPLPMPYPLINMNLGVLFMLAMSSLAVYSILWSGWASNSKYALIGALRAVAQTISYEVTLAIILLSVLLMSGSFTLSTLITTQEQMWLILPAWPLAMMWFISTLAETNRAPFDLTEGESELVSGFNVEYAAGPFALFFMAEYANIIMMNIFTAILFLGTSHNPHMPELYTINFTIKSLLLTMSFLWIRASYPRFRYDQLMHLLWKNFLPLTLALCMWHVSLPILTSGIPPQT
# bovine heart mitochondrial complex I, sequence (P42026 38-216): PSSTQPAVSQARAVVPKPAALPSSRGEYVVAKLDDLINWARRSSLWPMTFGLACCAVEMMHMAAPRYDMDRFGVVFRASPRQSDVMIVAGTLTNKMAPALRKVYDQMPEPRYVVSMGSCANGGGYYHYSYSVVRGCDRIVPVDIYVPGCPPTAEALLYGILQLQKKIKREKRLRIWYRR
# bovine heart mitochondrial complex I, sequence (P17694 34-463): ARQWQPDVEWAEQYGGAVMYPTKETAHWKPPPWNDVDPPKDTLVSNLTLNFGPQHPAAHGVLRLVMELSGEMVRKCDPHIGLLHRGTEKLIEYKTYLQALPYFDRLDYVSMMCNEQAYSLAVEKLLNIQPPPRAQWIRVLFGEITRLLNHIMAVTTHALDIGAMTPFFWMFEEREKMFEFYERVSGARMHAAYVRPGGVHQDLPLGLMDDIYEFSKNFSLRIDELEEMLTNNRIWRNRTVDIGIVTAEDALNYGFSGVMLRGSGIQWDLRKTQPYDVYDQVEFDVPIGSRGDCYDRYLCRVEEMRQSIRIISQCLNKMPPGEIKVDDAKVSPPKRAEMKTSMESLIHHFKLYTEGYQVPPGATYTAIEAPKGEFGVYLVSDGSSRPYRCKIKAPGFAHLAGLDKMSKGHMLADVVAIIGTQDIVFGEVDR
structure (smiles),measurement,setting,value
"COc1cc2c(cc1OC)[C@@H]1C(=O)c3ccc4c(c3O[C@@H]1CO2)C=CC(C)(C)O4 [Deguelin, reference compound]",IC50,[1],40 nM
"CN(C)c1cccc2c(S(=O)(=O)NCCCCCCCCC[C@@H](O)[C@H]3CC[C@H]([C@H](O)CCCCCCCCCCNC(=O)c4ccsc4)O3)cccc12 [JCI-13291, N‐[(R)‐11‐((2R,5R)‐5‐{(R)‐10‐[5‐(Dimethylamino)naphthalene‐1‐sulfonamido]‐1‐hydroxydecyl}tetrahydrofuran‐2‐yl)‐11‐hydroxyundecyl]thiophene‐3‐carboxamide]",effect on cellular oxygen consumption rate,[2],inhibited the aerobic aspiration of NCI‐H23 cells
same,effect on intracellular ATP content,[3],depleted intracellular ATP content
"CCCCCCCCCCCC[C@@H](O)[C@H]1CC[C@H]([C@H](O)CCCCCCCCCCNC(=O)c2ccsc2)O1 [JCI-20679, N‐((R)‐11‐Hydroxy‐11‐{(2R,5R)‐5‐[(R)‐1‐hydroxytridecyl]tetrahydrofuran‐2‐yl}undecyl)thiophene‐3‐carboxamide]",GI50,"[4]; 48 h, read-out: MG-MID, the mean of log GI50 values for 39 cell lines (converted)",2750 nM
same,GI50,[4]; read-out: mean GI50 within the JFCR39 panel,2750 nM
same,IC50,[1],170 nM
same,"complex I inhibition, activity relative to rotenone",[1]; ratio of IC50 values,seven times less activity than rotenone
same,"complex I inhibition, times greater activity than phenformin",[1]; ratio of IC50 values,6000 times
same,"complex I inhibition, times greater activity than solamin",[1]; ratio of IC50 values,30 times
same,inhibition of mitochondrial complexes II–V,[5],None of the other mitochondrial complexes (complex II–V) were inhibited
same,effect on cellular oxygen consumption rate,[2],inhibited the oxygen consumption of NCI‐H23 cells in a dose‐dependent manner
same,effect on intracellular ATP content,[3],ATP depletion by JCI‐20679 in a dose‐dependent manner
same,viable cell number,[6],hardly changed
same,sensitivity of ρ0 cells compared with ρ+ cells,[7],more resistant
same,antitumor activity in mouse xenograft models,[8],more potent antitumor activity than solamin
same,side effects in mouse xenograft models,[8],no severe side effects
"C=C(C)[C@H]1Cc2c(ccc3c2O[C@@H]2COc4cc(OC)c(OC)cc4[C@@H]2C3=O)O1 [Rotenone, reference compound]",effect on cellular oxygen consumption rate,[2],inhibited the oxygen consumption of NCI‐H23 cells in a dose‐dependent manner
